# Assay results taken from ChEMBL document CHEMBL4402517, “Rational modification of Mannich base-type derivatives as novel antichagasic compounds: Synthesis, in vitro and in vivo evaluation” (Bioorg Med Chem, 2019).
# Columns and labels:
# [1] = Genotoxicity in Salmonella typhimurium TA1535 harboring pSK1002 assessed as umu gene induction at 0.008 mg/ml in presence of Sprague-Dawley rat liver S9 fraction metabolic activation by SOS/umu assay relative to control; assay type: toxicity, subcellular; details: salmonella enterica subsp. enterica serovar typhimurium, read-out: FC
# Method in brief: (§1)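 umu induction in S. typhimurium TA1535/pSK1002, with or without S9 mix, in 96-well format. β-galactosidase read colorimetrically with ONPG substrate. Output given as relative units and induction factor (IF). The run is valid if positive controls reach IF ≥2. A compound counts as genotoxic at IF ≥2 at a concentration giving ≥80% bacterial survival.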
# Trypanosoma cruzi = test: Trypanocidal activity against Trypanosoma cruzi trypomastigote form infected in African green monkey Vero cells assessed as ratio of infected cells at 25 uM measured after 72 hrs by Giemsa staining based assay relative to control; assay type: functional
# Method in brief: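 Vero cells in RPMI with 10% heat-inactivated FBS, seeded at 1 × 10^4/well on coverslips for 24 h at 37 °C, 5% CO2. Infected with bloodstream trypomastigotes at MOI 10:1 for 24 h, then washed three times with PBS. Compounds added at 3.1–50 µM for 72 h. Infected cells counted after Giemsa staining. Triplicates, two separate determinations.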
# [2] = Genotoxicity in Salmonella typhimurium TA1535 harboring pSK1002 assessed as survival at 0.001 mg/ml in absence of Sprague-Dawley rat liver S9 fraction metabolic activation by SOS/umu assay relative to control; assay type: toxicity; details: salmonella enterica subsp. enterica serovar typhimurium, read-out: Survival
# Method in brief: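 Salmonella typhimurium TA1535/pSK1002 was exposed to compounds at several concentrations with or without S9 mix, and bacterial survival % was measured. β-galactosidase induction was measured colorimetrically with ONPG substrate. Genotoxicity was counted where IF ≥ 2 at ≥80% survival; runs were valid if positive controls reached IF ≥ 2.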
# [3] = Genotoxicity in Salmonella typhimurium TA1535 harboring pSK1002 assessed as survival at 0.5 mg/ml in presence of Sprague-Dawley rat liver S9 fraction metabolic activation by SOS/umu assay relative to control; assay type: toxicity, subcellular; details: salmonella enterica subsp. enterica serovar typhimurium, read-out: Survival
# Method in brief: (§2)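 Survival of S. typhimurium TA1535/pSK1002 exposed to a range of compound concentrations with or without S9 mix in 96-well format. Survival percentage measured as the cytotoxicity arm of the SOS/umu test. Concentrations with survival ≥80% are counted as non-cytotoxic.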
# [4] = Genotoxicity in Salmonella typhimurium TA1535 harboring pSK1002 assessed as survival at 0.125 mg/ml in presence of Sprague-Dawley rat liver S9 fraction metabolic activation by SOS/umu assay relative to control; assay type: toxicity, subcellular; details: salmonella enterica subsp. enterica serovar typhimurium, read-out: Survival; method in brief: as §2
# [5] = Genotoxicity in Salmonella typhimurium TA1535 harboring pSK1002 assessed as umu gene induction at 0.031 mg/ml in absence of Sprague-Dawley rat liver S9 fraction metabolic activation by SOS/umu assay relative to control; assay type: toxicity; details: salmonella enterica subsp. enterica serovar typhimurium, read-out: FC; method in brief: as §1
# [6] = Genotoxicity in Salmonella typhimurium TA1535 harboring pSK1002 assessed as umu gene induction at 0.008 mg/ml in absence of Sprague-Dawley rat liver S9 fraction metabolic activation by SOS/umu assay relative to control; assay type: toxicity; details: salmonella enterica subsp. enterica serovar typhimurium, read-out: FC; method in brief: as §1
# [7] = Genotoxicity in Salmonella typhimurium TA1535 harboring pSK1002 assessed as umu gene induction at 0.5 mg/ml in presence of Sprague-Dawley rat liver S9 fraction metabolic activation by SOS/umu assay relative to control; assay type: toxicity, subcellular; details: salmonella enterica subsp. enterica serovar typhimurium, read-out: FC; method in brief: as §1
# [8] = Genotoxicity in Salmonella typhimurium TA1535 harboring pSK1002 assessed as umu gene induction at 0.25 mg/ml in presence of Sprague-Dawley rat liver S9 fraction metabolic activation by SOS/umu assay relative to control; assay type: toxicity, subcellular; details: salmonella enterica subsp. enterica serovar typhimurium, read-out: FC; method in brief: as §1
# [9] = Genotoxicity in Salmonella typhimurium TA1535 harboring pSK1002 assessed as umu gene induction at 0.063 mg/ml in presence of Sprague-Dawley rat liver S9 fraction metabolic activation by SOS/umu assay relative to control; assay type: toxicity, subcellular; details: salmonella enterica subsp. enterica serovar typhimurium, read-out: FC; method in brief: as §1
# [10] = Genotoxicity in Salmonella typhimurium TA1535 harboring pSK1002 assessed as umu gene induction at 0.016 mg/ml in presence of Sprague-Dawley rat liver S9 fraction metabolic activation by SOS/umu assay relative to control; assay type: toxicity, subcellular; details: salmonella enterica subsp. enterica serovar typhimurium, read-out: FC; method in brief: as §1
# [11] = Genotoxicity in Salmonella typhimurium TA1535 harboring pSK1002 assessed as umu gene induction at 0.001 mg/ml in presence of Sprague-Dawley rat liver S9 fraction metabolic activation by SOS/umu assay relative to control; assay type: toxicity, subcellular; details: salmonella enterica subsp. enterica serovar typhimurium, read-out: FC; method in brief: as §1
# [12] = (§3) Toxicity in BALB/c mouse infected with Trypanosoma cruzi MHOM/Pe/2011/Arequipa;DTU 5 bloodstream trypomastigote assessed as decrease in serum creatine kinase muscle to brain ratio level in acute phase at 20 mg/kg/day, po administered for 5 consecutive days starting from day 8 post infection and measured on day 100 post infection by biochemical analysis relative to control; assay type: organism-based; design: scale not given: the % may be the effect or the level left; details: in vivo
# Method in brief: (§4)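 Female BALB/c mice (10–12 weeks, 14–20 g; groups of three) were infected i.p. with 5 × 10^5 Arequipa bloodstream trypomastigotes. Dosing was oral at 20 mg/kg/day for 5 days, from day 8 pi (acute) or day 70 pi (chronic), as a 2 mg/ml suspension in 5% DMSO/0.5% HPMC; controls received vehicle. Cyclophosphamide 200 mg/kg i.p. was given at day 80 pi. Serum was collected 2 days post-treatment and at necropsy by cardiac puncture and compared with infected untreated controls.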
# [13] = as §3, with “change” for “decrease”, “lactate dehydrogenase” for “creatine kinase muscle to brain ratio”; assay type: organism-based; details: in vivo; method in brief: as §4
# [14] = as §3, with “change” for “decrease”, “total bilirubin” for “creatine kinase muscle to brain ratio”; assay type: organism-based; details: in vivo; method in brief: as §4
# [15] = (§5) Toxicity in BALB/c mouse infected with Trypanosoma cruzi MHOM/Pe/2011/Arequipa;DTU 5 bloodstream trypomastigote assessed as decrease in serum urea level in chronic phase at 20 mg/kg/day, po administered for 5 consecutive days starting from day 70 post infection and measured at day 76 post infection relative to control; assay type: organism-based; design: scale not given: the % may be the effect or the level left; details: in vivo; method in brief: as §4
# [16] = Toxicity in BALB/c mouse infected with Trypanosoma cruzi MHOM/Pe/2011/Arequipa;DTU 5 bloodstream trypomastigote assessed as decrease in serum total bilirubin level in chronic phase at 20 mg/kg/day administered for 5 consecutive days starting from […] post infection and measured after 2 days of treatment by biochemical analysis (reference value: 0.25 mg/dl ); assay type: organism-based; design: scale not given: the % may be the effect or the level left; details: in vivo, 48 h
# [17] = as §5, with “infection” for “infection and”, “measured on” for “measured at”, “day 100” for “day 76”; assay type: organism-based; design: scale not given: the % may be the effect or the level left; details: in vivo; method in brief: as §4
# [18] = as §5, with “serum total bilirubin” for “serum urea”, “infection” for “infection and”, “measured on” for “measured at”, “day 100” for “day 76”; assay type: organism-based; design: scale not given: the % may be the effect or the level left; details: in vivo; method in brief: as §4
# [19] = Inhibition of Trypanosoma cruzi MHOM/Pe/2011/Arequipa;DTU 5 epimastigote Fe-SOD
# Method in brief: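 Fe-SOD excreted by exponentially growing T. cruzi Arequipa epimastigotes cultured in supplemented MTL at 28 °C. Protein quantified by Bradford. SOD activity measured by the Beyer–Fridovich method. IC50 from inhibition curves by nonlinear regression. Mean of three independent determinations ± standard deviation.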
# [20] = target: Superoxide dismutase [Cu-Zn] (Homo sapiens, UniProt P00441); test: Inhibition of human erythrocyte CuZn-SOD
# Sequence of Superoxide dismutase [Cu-Zn] (P00441 whole entry): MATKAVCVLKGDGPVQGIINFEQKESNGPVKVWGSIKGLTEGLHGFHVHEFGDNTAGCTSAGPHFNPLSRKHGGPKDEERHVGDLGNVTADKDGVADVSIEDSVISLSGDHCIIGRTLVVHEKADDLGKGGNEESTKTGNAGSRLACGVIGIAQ
# Method in brief: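 Commercial human erythrocyte CuZn-SOD. Activity measured by the Beyer–Fridovich method, tested up to 50 µM.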
# [21] = as §3, with “uric acid” for “creatine kinase muscle to brain ratio”; assay type: organism-based; design: scale not given: the % may be the effect or the level left; details: in vivo; method in brief: as §4
SMILES,fold induction at 0.008 mg/ml [1],Ratio (Trypanosoma cruzi) [%],viability at 0.001 mg/ml [2] [%],viability at 0.5 mg/ml [3] [%],viability at 0.125 mg/ml [4] [%],fold induction at 0.031 mg/ml [5],fold induction at 0.008 mg/ml [6],fold induction at 0.5 mg/ml [7],fold induction at 0.25 mg/ml [8],fold induction at 0.063 mg/ml [9],fold induction at 0.016 mg/ml [10],fold induction at 0.001 mg/ml [11],Activity [12],Activity [13] [%],Activity [14] [%],Activity [15],Activity [16],Activity [17],Activity [18],IC50 [19] [µM],also measured
O=C(CCN1CCN(c2ccc(Cl)cc2)CC1)c1ccc(O)cc1,0.77,19,104,157,113,0.7,0.71,0.46,0.63,0.87,0.84,0.76,<= 20%,> 10,> 10,<= 30%,<= 10%,<= 10%,<= 10%,3.9,IC50 [20]: > 50 µM
O=C(Cn1ccnc1[N+](=O)[O-])NCc1ccccc1 [BENZNIDAZOLE],,18,,,,,,,,,,,,,> 10,<= 20%,<= 10%,<= 30%,<= 10%,,Activity [21]: <= 10%
O=C(CCN1CCN(c2ccc(C(F)(F)F)cc2)CC1)c1ccc(O)cc1,0.83,,114,124,138,0.66,0.75,0.74,0.63,0.85,0.79,0.82,<= 30%,> 10,,,,,,4.3,Activity [21]: <= 30%; IC50 [20]: > 50 µM
